In ChEMBL document CHEMBL1146230, “New analogues of the potent cytotoxic saponin OSW-1” (J Med Chem, 2007):

Legend:
MCF7 = test: Cytotoxicity against MCF7 cells after 72 hrs; assay type: functional, Homo sapiens
Summary of the method: (§1)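 Cells grown in DMEM with 10% fetal calf serum, 4 mM glutamine, penicillin/streptomycin, 37 °C, 5% CO2. About 1.25×10^5 cells/mL seeded and stabilized 3 h. Compounds added in DMSO as serial (usually 6- and 4-fold) dilutions, top well usually 50 µM, DMSO final ≤0.6%. After 72 h, Calcein AM for 1 h, fluorescence read. Survival taken vs DMSO controls; TCS50 from dose-response curves; mean ± SD of three experiments.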

HOS = test: Cytotoxicity against HOS cells after 72 hrs; assay type: functional, Homo sapiens; summary of the method: as §1
HeLa = test: Cytotoxicity against HeLa cells after 72 hrs; assay type: functional, Homo sapiens; summary of the method: as §1
[1] = Cytotoxicity against ARN8 cells after 72 hrs; assay type: functional, Homo sapiens; summary of the method: as §1
K562 = test: Cytotoxicity against K562 cells after 72 hrs; assay type: functional, Homo sapiens; summary of the method: as §1
A549 = test: Cytotoxicity against A549 cells after 72 hrs; assay type: functional, Homo sapiens; summary of the method: as §1
CCRF-CEM = test: Cytotoxicity against CEM cells after 72 hrs; assay type: functional, Homo sapiens; summary of the method: as §1
G-361 = test: Cytotoxicity against human G361 cells after 72 hrs; assay type: functional; summary of the method: as §1
[2] = Cytotoxicity against mouse NIH 3T3 cells after 72 hrs; assay type: cell-based, NIH3T3; conditions: read-out: TCS50; summary of the method: as §1

CCCC(=O)[C@@H](C)[C@@]1(O)[C@@H](O[C@@H]2OC[C@H](O)[C@@H](O[C@@H]3OC[C@@H](O)[C@H](O)[C@H]3OC(=O)c3ccc(OC)cc3)[C@@H]2OC(C)=O)C[C@H]2[C@@H]3CC=C4C[C@@H](O)CC[C@]4(C)[C@H]3CC[C@@]21C
TCS50 (MCF7): 90 nM
TCS50 (HOS): 140 nM
TCS50 (HeLa): 12 nM
TCS50 [1]: 3 nM
TCS50 (K562): 1.4 nM
TCS50 (A549): 0.9 nM
TCS50 (CCRF-CEM): 0.5 nM
TCS50 (G-361): 3100 nM
CC50 at 72 h [2]: > 50 µM

COc1cccc2c1C(=O)c1c(O)c3c(c(O)c1C2=O)C[C@@](O)(C(C)=O)C[C@@H]3O[C@H]1C[C@H](N)[C@H](O)[C@H](C)O1 [DAUNORUBICIN]
TCS50 (MCF7): 140 nM
TCS50 (HOS): 330 nM
TCS50 (HeLa): 670 nM
TCS50 (K562): 230 nM
TCS50 (CCRF-CEM): 62 nM
TCS50 (G-361): 670 nM

CCCCCC(=O)[C@@H](C)[C@@]1(O)[C@@H](O[C@@H]2OC[C@H](O)[C@H](O[C@@H]3OC[C@@H](O)[C@H](O)[C@H]3OC(=O)c3ccc(OC)cc3)[C@H]2OC(C)=O)C[C@H]2[C@@H]3CC=C4C[C@@H](O)CC[C@]4(C)[C@H]3CC[C@@]21C
TCS50 (MCF7): 40 nM
TCS50 (HOS): 42 nM
TCS50 (HeLa): 8 nM
TCS50 [1]: 0.6 nM
TCS50 (K562): 0.7 nM
TCS50 (A549): 0.5 nM
TCS50 (CCRF-CEM): 0.2 nM
TCS50 (G-361): 1400 nM
CC50 at 72 h [2]: > 50 µM

CC(=O)O[C@H]1[C@H](O[C@H]2C[C@H]3[C@@H]4CC=C5C[C@@H](O)CC[C@]5(C)[C@H]4CC[C@]3(C)[C@@]2(O)[C@H](C)C(=O)CCC(C)C)OC[C@H](O)[C@@H]1O
TCS50 (MCF7): 1300 nM
TCS50 (HOS): 4200 nM
TCS50 (HeLa): 570 nM
TCS50 [1]: 1950 nM
TCS50 (K562): 430 nM
TCS50 (A549): 4200 nM
TCS50 (CCRF-CEM): 200 nM
TCS50 (G-361): 2200 nM
CC50 at 72 h [2]: > 50 µM

CCCCCOC[C@@H](C)[C@@]1(O)[C@@H](O[C@@H]2OC[C@H](O)[C@H](O[C@@H]3OC[C@@H](O)[C@H](O)[C@H]3OC(=O)c3ccc(OC)cc3)[C@H]2OC(C)=O)C[C@H]2[C@@H]3CC=C4C[C@@H](O)CC[C@]4(C)[C@H]3CC[C@@]21C
TCS50 (MCF7): 860 nM
TCS50 (HOS): 1800 nM
TCS50 (HeLa): 350 nM
TCS50 [1]: <400 nM
TCS50 (K562): <400 nM
TCS50 (A549): <200 nM
TCS50 (CCRF-CEM): <200 nM
TCS50 (G-361): 1900 nM
CC50 at 72 h [2]: > 50 µM

COc1ccc(C(=O)O[C@H]2[C@H](O[C@@H]3[C@@H](OC(C)=O)[C@H](O[C@H]4C[C@H]5[C@@H]6CC=C7C[C@@H](O)CC[C@]7(C)[C@H]6CC[C@]5(C)[C@@]4(O)[C@H](C)C(=O)CCC(C)C)OC[C@@H]3O)OC[C@@H](O)[C@@H]2O)cc1
TCS50 (MCF7): 50 nM
TCS50 (HOS): 40 nM
TCS50 (HeLa): 8 nM
TCS50 [1]: 4 nM
TCS50 (K562): 0.8 nM
TCS50 (A549): 0.5 nM
TCS50 (CCRF-CEM): 0.3 nM
TCS50 (G-361): 1000 nM
CC50 at 72 h [2]: > 50 µM

COc1ccc(C(=O)O[C@H]2[C@H](O[C@H]3C[C@H]4[C@@H]5CC=C6C[C@@H](O)CC[C@]6(C)[C@H]5CC[C@]4(C)[C@@]3(O)[C@H](C)C(=O)CCC(C)C)OC[C@@H](O)[C@@H]2O)cc1
TCS50 (MCF7): 3500 nM
TCS50 (HOS): 7200 nM
TCS50 (HeLa): 2300 nM
TCS50 [1]: 1500 nM
TCS50 (K562): 1800 nM
TCS50 (A549): 7200 nM
TCS50 (CCRF-CEM): 1000 nM
TCS50 (G-361): 3500 nM
CC50 at 72 h [2]: > 50 µM

COc1ccc(C(=O)O[C@H]2[C@H](O[C@@H]3[C@@H](OC(C)=O)[C@H](O[C@@H](CCC(C)C)[C@@H](C)[C@@]4(O)C(=O)C[C@H]5[C@@H]6CC=C7C[C@@H](O)CC[C@]7(C)[C@H]6CC[C@@]54C)OC[C@@H]3O)OC[C@@H](O)[C@@H]2O)cc1
TCS50 (MCF7): 3400 nM
TCS50 (HOS): 11700 nM
TCS50 (HeLa): 1000 nM
TCS50 [1]: 500 nM
TCS50 (K562): 430 nM
TCS50 (A549): 480 nM
TCS50 (CCRF-CEM): 280 nM
TCS50 (G-361): 14400 nM
CC50 at 72 h [2]: > 50 µM
